# Results from different studies.
# Protocols differ between the studies behind these lines.
# PADI4: Protein-arginine deiminase type-4 (PADI4, Homo sapiens, UniProt Q9UM07)
# CA9: Carbonic anhydrase 9 (CA9, Homo sapiens, UniProt Q16790)
# MAOB: Amine oxidase [flavin-containing] B (MAOB, Homo sapiens, UniProt P27338)
# HDAC9: Histone deacetylase 9 (HDAC9, Homo sapiens, UniProt Q9UKV0)
# Pancreatic alpha-amylase: Pancreatic alpha-amylase (Homo sapiens, UniProt P04746)
Structure (SMILES),target,test,conditions,IC50 [µM]
Cc1cc(C)nc(Nc2ccc(C(=O)N[C@@H](CCCNC(=N)CCl)C(=O)NCc3ccccc3)cn2)c1,PADI4,"enzyme activity, inhibitor, fluorescence",with preincubation,1.02
O=C1Nc2ccc(I)cc2/C1=C/c1cc(Br)c(O)c(Br)c1,"Dual specificity tyrosine-phosphorylation-regulated kinase 4 (DYRK4, Homo sapiens, UniProt Q9NR20)","enzyme activity, inhibitor",,4.94
NS(=O)(=O)c1ccc(Nc2nc(-c3cc4cc(Br)ccc4oc3=O)cs2)c(Br)c1,CA9,"enzyme activity, inhibitor",,0.86
O=C(Nc1ccc(Cl)c(F)c1)c1ccc2c(c1)C(=O)NC2=O,MAOB,"enzyme activity, inhibitor",,0.029
N=C(CCl)NCCC[C@H](NC(=O)c1cccc(-c2ccc(O)cc2)c1)C(=O)NCc1ccccc1,PADI4,"enzyme activity, inhibitor, fluorescence",with preincubation,0.524
O=C(O)CC(O)(CC(=O)O)C(=O)O,"Catechol O-methyltransferase (Comt, Rattus norvegicus, UniProt P22734)","enzyme activity, inhibitor",,947
O=C(Nc1ccc(F)c(Br)c1)c1ccc2c(c1)C(=O)NC2=O,MAOB,"enzyme activity, inhibitor",,0.011
O=C(NO)c1ccc(Cn2cnc3c(Nc4cccc([N+](=O)[O-])c4)ncnc32)cc1,HDAC9,"enzyme activity, inhibitor",,0.677
CS(=O)(=O)Nc1ccc(Nc2nc(-c3cc4cc(Br)ccc4oc3=O)cs2)cc1Oc1ccccc1,CA9,"enzyme activity, inhibitor",,5.74
COc1cc(/C=N/NC(=S)N/N=C/c2ccccc2)ccc1Oc1ccnc2cc(Cl)ccc12,Pancreatic alpha-amylase,"enzyme activity, inhibitor, absorbance",,46.4
O=C(N[C@@H](CSCc1ccc([N+](=O)[O-])cc1)C(=O)NO)c1ccccc1,"Lactoylglutathione lyase (GLO1, Homo sapiens, UniProt Q04760)","enzyme activity, inhibitor",,0.952
COc1cc(/C=N/NC(=S)N/N=C/c2ccc(N(C)C)cc2)ccc1Oc1ccnc2cc(Cl)ccc12,Pancreatic alpha-amylase,"enzyme activity, inhibitor, absorbance",,50
N=C(CCl)NCCC[C@H](NC(=O)c1ccc2cc(B(O)O)ccc2c1)c1nc2ccccc2[nH]1,PADI4,"enzyme activity, inhibitor, fluorescence",with preincubation,0.295
COc1cc(/C=N/NC(=S)NN=Cc2scnc2C)ccc1Oc1ccnc2cc(Cl)ccc12,Pancreatic alpha-amylase,"enzyme activity, inhibitor, absorbance",,57.1
CN(C)c1ccc2cc(C(=O)N[C@@H](CCCNC(=N)CCl)c3nc4ccccc4[nH]3)ccc2c1,PADI4,"enzyme activity, inhibitor, fluorescence",with preincubation,1.06
O=C(CCNC(=O)CNC(=O)CC(c1ccccc1)(c1ccccc1)c1ccccc1)NC[C@@H]1CCCN(Cc2ccc(F)nc2)C1,"Muscarinic acetylcholine receptor M4 (CHRM4, Homo sapiens, UniProt P08173)","ligand displacement, radioligand",cell membranes,> 30
COc1cc(/C=N/NC(=S)NN=Cc2ccc(CO)o2)ccc1Oc1ccnc2cc(Cl)ccc12,Pancreatic alpha-amylase,"enzyme activity, inhibitor, absorbance",,46.4
CC(C)N(CCC(=O)c1ccc2ccccc2c1)Cc1ccccc1,"Retinaldehyde dehydrogenase 3 (ALDH1A3, Homo sapiens, UniProt P47895)","enzyme activity, inhibitor",,< 10
COc1ccc2cc(C(=O)N[C@@H](CCCNC(=N)CCl)C(=O)NCc3ccccc3)[nH]c2c1,PADI4,"enzyme activity, inhibitor, fluorescence",with preincubation,0.362
COc1ccc(N(Cc2csc(-c3ccccc3)n2)C(=O)CCCCCC(=O)NO)cc1,HDAC9,"enzyme activity, inhibitor",,> 10
CCCNS(=O)(=O)Nc1ncnc(OCCOc2ncc(Br)cn2)c1-c1ccc(Br)cc1,"Endothelin receptor type B (EDNRB, Homo sapiens, UniProt P24530)","ligand displacement, radioligand",cell membranes,1.37
